Screening data (PubChem)
This is a sample that favours compounds with a hit; in the whole collection about 4.5% have one here.
OX1R antag-1 – blocks the human orexin 1 receptor; CHO/OX1R cells, Fluo-8 calcium fluorescence, orexin A; inhibition, % at 5 µM; 330,000 compounds, 0.43% hits; AID 434989;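 active means inhibition above its plate's threshold, mean inhibition of all tested compounds on the plate plus 3 SD, cut at about 37% in these data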;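 further: 0% = orexin A challenge wells and 100% = SB-334867-A antagonist wells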
GPR7 antag – blocks human GPR7 receptor signaling. GPR7-expressing cells, fluorescence antagonist assay. 290,000 compounds, 1.1% hits. P48145. AID 1861. inhibition, % at 4.4 µM; in the data active means inhibition above about 16%, passing the limit was not always enough;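 further: cells stimulated with the agonist NPW; 0% = agonist with vehicle and 100% = vehicle without agonist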
Target sequence (P48145 whole entry, looked up): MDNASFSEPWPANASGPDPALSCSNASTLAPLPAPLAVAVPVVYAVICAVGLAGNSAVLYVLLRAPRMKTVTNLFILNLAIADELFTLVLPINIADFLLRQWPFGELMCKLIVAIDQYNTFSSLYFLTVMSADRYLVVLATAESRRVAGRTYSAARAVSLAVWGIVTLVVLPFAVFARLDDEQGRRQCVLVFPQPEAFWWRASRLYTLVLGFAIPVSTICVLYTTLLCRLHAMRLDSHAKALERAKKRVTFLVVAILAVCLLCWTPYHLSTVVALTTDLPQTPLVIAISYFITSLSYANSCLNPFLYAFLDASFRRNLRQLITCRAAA
CHO parental Ca – counter-screen: ATP calcium response change in parental CHO cells. inhibition, % at 5.6 µM. 330,000 compounds, 0.63% hits. parental CHO-K1, ATP-induced calcium, Fluo-8 fluorescence;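 active means inhibition above that plate's mean sample inhibition plus 3 SD, cut at about 26% in these data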;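 further: 0% = ATP-challenged DMSO wells and 100% = DMSO wells without ATP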
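Material – parental CHO cells · Reagent – ATP stimulus · Compound – single nominal dose of 5.6 µM per compound · Detection – Fluo-8 fluorescence · Read-out basis – percent inhibition of calcium signal · Controls – ATP-challenged DMSO wells low, unchallenged DMSO wells high · Repeats – no replicates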
TAAR1 antagonist – human TAAR1 antagonism; AID 624466; 360,000 compounds, 1.5% hits; Q96RJ0; inhibition, % at 3 µM; CHO RD-HGA16 TAAR1, Fluo-8 calcium fluorescence, antagonist;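 active means inhibition above a per-plate cutoff, the mean inhibition of test compounds on that plate plus 3 SD, cut at about 49% in these data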;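 further: 0% = DMSO plus EC80 beta-PEA response and 100% = DMSO alone without agonist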
Target sequence (Q96RJ0 whole entry, looked up): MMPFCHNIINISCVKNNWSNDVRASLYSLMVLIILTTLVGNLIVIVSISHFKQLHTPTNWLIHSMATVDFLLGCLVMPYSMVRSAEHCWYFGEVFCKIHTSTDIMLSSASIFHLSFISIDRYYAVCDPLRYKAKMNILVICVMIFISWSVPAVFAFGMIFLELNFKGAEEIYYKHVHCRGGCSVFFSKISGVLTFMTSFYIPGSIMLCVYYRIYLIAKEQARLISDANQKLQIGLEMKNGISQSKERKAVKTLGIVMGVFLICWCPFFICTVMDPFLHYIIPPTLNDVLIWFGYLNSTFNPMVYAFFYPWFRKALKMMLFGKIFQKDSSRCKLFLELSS
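test system = CHO RD-HGA16 cells bearing hTAAR1 | replication = singlicate | controls = DMSO-only wells and EC80 β-PEA-stimulated wells | reagent = EC80 β-phenethylamine stimulus | read-out basis = percent inhibition of PEA-evoked calcium signal, max/basal emission ratio | schedule = seeding 17-24 h prior, 75-min 37 °C, 30-min RT dye loading | signal = kinetic Fluo-8 calcium fluorescence measurement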
TAAR1 agonist – human TAAR1 agonism. activation, % at 3 µM. Q96RJ0. CHO RD-HGA16 TAAR1, Fluo-8 calcium fluorescence; vehicle wells 0%, saturating PEA agonist 100%. 360,000 compounds, 0.99% hits;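 active means activation above the mean activation of all test compounds in the run plus 3 SD, cut at about 38% in these data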
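Benchmarks: low control DMSO, high control PEA (EC100); System: CHO RD-HGA16 cells carrying human TAAR1 plus Gα16; Detection: Fluo-8 fluorescence, 5 s baseline then 140 s kinetic read; Schedule: 17-24 h plating, Fluo-8 75 min 37 °C, 30 min RT; Read-out basis: % activation from peak over basal fluorescence ratio, DMSO-to-PEA scaled.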
OX1R antag-2 – antagonists of human orexin 1 receptor (OX1R); O43613; OX1R-expressing cells, FRET antagonist read-out; inhibition, % at 6.6 µM; 330,000 compounds, 1.8% hits; in the data active means inhibition mostly above about 38%, no sharp cut-off; inactive means mostly below about 40%;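 further: 0% = agonist challenge alone and 100% = reference antagonist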
TAAR1 nonsel count – counter-screen for TAAR1 antagonists: nonselective antagonists. counterscreen cell line, calcium fluorescence, antagonist mode. AID 651780. 2,400 compounds, 77% hits. shares compounds with TAAR1 antagonist. inhibition, % at 3 µM; in the data active means inhibition above about 22%;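 further: CHO-Ga16 host cells stimulated with ATP at an EC80 level; 0% = agonist EC80 plus vehicle and 100% = vehicle without agonist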
TAAR1 ant conf – human TAAR1 antagonism, confirmed. AID 651785. 2,400 compounds, 40% hits. TAAR1-expressing cells, fluorescence antagonist read-out. inhibition, % at 3 µM. shares compounds with TAAR1 antagonist; in the data active means inhibition above about 49%;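 further: CHO-Ga16 host cells challenged with agonist PEA near its EC80; 0% = agonist at EC80 plus vehicle and 100% = vehicle with no agonist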
Ga16 nonsel ag – nonselective Ga16 agonist in TAAR1 antagonist counter-screen; activation, % at 3 µM; Ga16-expressing cells, calcium fluorescence, agonist counterscreen; 2,400 compounds, 18% hits; shares compounds with TAAR1 antagonist; AID 651953; in the data active means activation above about 12%;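 further: 0% = vehicle wells and 100% = saturating stimulus response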
TAAR1 ag counter – TAAR1 agonism, antagonist counter-screen; hTAAR1 cell line, fluorescence activation, agonist mode; activation, % at 3 µM; 2,400 compounds, 2% hits; AID 651955; shares compounds with TAAR1 antagonist; in the data active means activation above about 37%;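 further: CHO cells stably expressing TAAR1 with calcium dye readout; 0% = DMSO vehicle and 100% = full agonist response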
Starred values were filed as active, the others as inactive; x = no result given.

SMILES	OX1R antag-1	GPR7 antag	CHO parental Ca	TAAR1 antagonist	TAAR1 agonist	OX1R antag-2	TAAR1 nonsel count	TAAR1 ant conf	Ga16 nonsel ag	TAAR1 ag counter
COc1ccc(NC(=S)Nc2nc(CC(=O)Nc3ccccc3OC)cs2)cc1	-0.9	2.2	6.4	42.7	16.1	10.0	x	x	x	x
COc1ccc(-c2[nH]c(-c3ccccc3)nc2SCC(=O)Nc2nccs2)cc1	-11.7	-8.4	-11.2	48.7*	7.7	20.9	17.5	31.0	5.8	4.2
CC1(c2ccccc2)NC(=O)N(CC(=O)Nc2cccc(/C=C/c3ccccn3)c2)C1=O (stereo not drawn)	-19.9	x	-28.5	49.5*	8.5	33.2	15.4	33.2	6.1	10.0
Cc1sc2ncnc(N3CCC(C(=O)NNC(=O)COc4ccc(Br)cc4)CC3)c2c1C	-0.1	x	-11.7	75.9*	19.7	62.6*	42.1*	53.2*	11.6*	21.2
CN(c1ccccc1)S(=O)(=O)c1cccc(NC(=O)c2cc(=O)c3ccccc3o2)c1	-3.1	-4.2	-11.8	74.3*	19.0	34.6	40.3*	56.6*	11.5*	7.0
CCc1ccc(N(CC(=O)NCc2ccc(F)cc2)C(=O)c2csnn2)cc1	-19.4	-1.9	-23.9	-13.8	7.5	22.9	x	x	x	x
CC(=O)NCC(c1cccs1)S(=O)(=O)c1ccc(F)cc1 (stereo not drawn)	5.5	-15.3	-0.9	-18.6	1.9	16.4	x	x	x	x
N#CCc1ccc(NC(=O)c2ccc(S(=O)(=O)N3CCCC3)cc2)cc1	2.6	-8.5	0.7	57.3*	22.7	9.6	29.8*	54.2*	15.3*	17.4
COc1cc2ccccc2cc1C(=O)N/N=C/c1cccs1	x	x	x	-12.8	0.6	x	x	x	x	x
COc1cccc(N/C=C/c2onc(C)c2[N+](=O)[O-])c1	-5.4	-19.8	-3.4	2.0	6.6	11.3	x	x	x	x
CCOc1cccc(-c2c(C(=O)N/N=C/c3ccncc3)nnn2-c2nonc2N)c1	-19.0	3.9	-6.0	0.9	15.6	8.1	x	x	x	x
COc1cc(C)c(C(=O)Oc2cc(C)c(C(=O)O)c(O)c2C)c(O)c1C	-12.4	x	-4.3	80.2*	-3.0	9.8	47.6*	53.1*	-0.1	-3.0
CSc1ncccc1C(=O)OCC(=O)N1CCCC1	11.1	x	-6.4	101.0*	-2.8	2.0	-4.2	-11.7	8.3	2.6
COc1cc(/C=C2/SC(=S)N(CCC(=O)Nc3cccnc3)C2=O)cc(OC)c1OC	x	x	x	59.5*	11.3	x	30.0*	51.0*	10.3	16.2
COc1ccc(CN(CC(=O)NC2CCCCC2)C(=O)CCC(=O)Nc2nccs2)cc1	-16.5	5.2	1.0	-8.7	0.9	14.6	x	x	x	x
CCCCOc1cccc2c(=O)n(CC(=O)Nc3ccc4c(c3)OCCO4)ccc12	x	x	x	71.3*	20.6	x	43.4*	88.1*	13.1*	28.4
COc1cc(C(C)=O)ccc1OCC(=O)Nc1ccc(S(=O)(=O)N2CCCCC2)cc1	x	x	x	19.4	5.8	x	x	x	x	x
O=C(NCc1ccc(F)cc1)c1cccc2c1C(=O)c1ccc(N3CCOCC3)cc1S2(=O)=O	-17.2	x	-18.1	55.5*	35.5	6.1	27.4*	45.4	9.2	6.9
Cc1noc(C)c1-c1ccc(C(=O)Nc2cccc(NS(C)(=O)=O)c2)c2occc12	x	x	x	59.6*	16.3	x	33.4*	45.6	10.9	10.9
COc1ccc2cc(/C=C3\SC(=S)NC3=O)c(N3CCOCC3)nc2c1	-15.1	-8.9	-11.0	52.6*	3.8	73.8*	36.1*	41.8	5.4	-0.3
Cc1noc(C)c1-c1ccc(C(=O)NCc2cccc(Cl)c2)c2occc12	x	x	x	25.2	1.4	x	x	x	x	x
CN(C)CCCNc1ncnc2c1cnn2Cc1ccccc1Cl	x	-5.6	x	0.0	9.4	x	x	x	x	x
Cc1ccc(O)c(N=CC2=C(O)c3ccccc3C2=O)c1	-9.1	-5.2	-33.8	8.4	9.9	64.5	x	x	x	x
O=C(c1ccc(S(=O)(=O)Cc2ccccc2Cl)c([N+](=O)[O-])c1)N1CCN(c2ccccn2)CC1	-11.9	7.9	-24.6	69.1*	17.4	55.4	38.4*	52.8*	14.6*	14.3
CCOc1ccc(N2C(=O)C3C(c4ccccc4F)NN(C(=O)c4ccc(C)cc4)C3C2=O)cc1 (stereo not drawn)	-25.8	-15.7	-19.5	9.1	-2.2	6.6	x	x	x	x
SMILES	OX1R antag-1	GPR7 antag	CHO parental Ca	TAAR1 antagonist	TAAR1 agonist	OX1R antag-2	TAAR1 nonsel count	TAAR1 ant conf	Ga16 nonsel ag	TAAR1 ag counter
O=C(Cn1nnc(-c2cccc(C(F)(F)F)c2)n1)NNS(=O)(=O)c1cccc(C(F)(F)F)c1	-2.9	-15.4	-11.2	-2.1	3.8	1.0	x	x	x	x
CCn1c(SCC(=O)N(C)CC(=O)Nc2ccc(OC)cc2)nnc1-c1ccco1	-18.7	x	-3.0	7.6	2.6	26.0	x	x	x	x
CC(=O)N/C(=C/c1ccc([N+](=O)[O-])cc1)C(=O)O	-8.4	-4.8	-6.0	6.7	0.9	33.5	x	x	x	x
CCN(CC(=O)Nc1c(F)cccc1F)C(=O)C1CCN(c2ncnc3sc(C)c(C)c23)CC1	-27.1	x	-33.6	57.5*	12.7	24.6	22.5*	39.1	7.5	4.8
CCNC(=S)N/N=C/c1cccc(OCc2c(F)cccc2Cl)c1	-24.0	-14.7	-26.1	56.8*	5.5	11.1	13.1	47.0	10.9	12.2
Cc1ccc(C(=O)Nc2ccc(S(=O)(=O)N3CCOCC3)cc2)cc1	-11.8	-1.4	-12.3	-1.7	11.9	5.5	x	x	x	x
O=C(NCc1ccc(F)cc1)c1cc(C2CCCCN2S(=O)(=O)c2ccc(F)cc2F)on1 (stereo not drawn)	x	x	x	-0.4	1.5	x	x	x	x	x
CCCCCCCCN1C(=O)[C@H](CC(=O)N2CCN(C(=O)c3ccco3)CC2)C[C@@]2(C(=O)OC)CC(C)(C)CC=C12	x	x	x	-33.1	-2.3	x	x	x	x	x
Cc1ccnc(NC(=O)CCc2c(C)nc3ncnn3c2C)c1	-4.2	-2.0	-4.6	12.7	3.8	6.0	x	x	x	x
Cc1ccccc1NC(=O)CCN1CCc2ccccc2C1	-28.2	-0.6	-23.9	103.7*	3.1	-1.6	-5.9	-0.3	4.9	8.7
